# T cell modulator = T cell immune modulators affecting CD8 T cell-vesicle binding. 2C CD8+ T cell-vesicle binding, flow cytometry; hits give low values. response (vesicle binding), % at 7 µM. 330,000 tested, 0.068% active;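 active means response, share of CD8 T cells binding vesicles, and their 90th percentile fluorescence all below set limits, cut at about 80% in these data, passing the limit was not always enough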;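 further: values below 100% mean blocked vesicle binding to the CD8+ T cells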
#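 incubation = binding step 1.5 h, 37 °C, antibody labelling 20 min, ice | test system = 2C mouse CD8+ T cells | read-out basis = percent CD8+ FL2 mean versus row control | controls = Peptide-free naked vesicles (low) and QL9 vesicles with 0.7% DMSO vehicle (high) | detection = flow cytometry of vesicle-bound cells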
# SKN-1 inh = blocks SKN-1 activity in C. elegans | C. elegans VP596 Pgst-4::GFP/RFP ratio, acrylamide-induced, 24 h | inhibition, % at 21.8 µM | 360,000 tested, 0.49% active | AID 624304;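 active means interference check ratio from 0.5 to 1.5 plus GFP to RFP signal ratio inhibition reaching or exceeding a fixed threshold, cut at about 30% in these data, passing the limit was not always enough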
# Myeloid diff 2 = compounds promoting myeloid differentiation; ER-HoxA9 myeloid progenitors, lysozyme-GFP differentiation, flow cytometry; calls only at 10 µM; 360,000 tested, 1% active; AID 624256;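 active means normalized GFP-positive differentiation at or above the plate's own cutoff, the solvent-only control mean plus 3 SD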;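 further: cells exposed to compound for four days before flow analysis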
# Rin1 Abl inh = human Rin1-Abl interaction inhibition. P00519+Q13671. inhibition, % at 7.35 µM. 360,000 tested, 0.4% active. TR-FRET Rin1/Abl binding, biochemical; in the data active means inhibition above about 5%, passing the limit was not always enough
# GRK2 inh = human GRK2 inhibition via aptamer displacement | AID 488847 | P25098 | inhibition of aptamer binding, % at 10 µM | 330,000 tested, 0.59% active | bead flow cytometry, FAM-aptamer displacement from GRK2;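 active means inhibition of aptamer binding above 40%, roughly 3 SD of noise, on plates passing a quality check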;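 further: median bead fluorescence of bound FAM aptamer so fluorescent compounds give negative values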
# Target sequence (P25098 whole entry, looked up): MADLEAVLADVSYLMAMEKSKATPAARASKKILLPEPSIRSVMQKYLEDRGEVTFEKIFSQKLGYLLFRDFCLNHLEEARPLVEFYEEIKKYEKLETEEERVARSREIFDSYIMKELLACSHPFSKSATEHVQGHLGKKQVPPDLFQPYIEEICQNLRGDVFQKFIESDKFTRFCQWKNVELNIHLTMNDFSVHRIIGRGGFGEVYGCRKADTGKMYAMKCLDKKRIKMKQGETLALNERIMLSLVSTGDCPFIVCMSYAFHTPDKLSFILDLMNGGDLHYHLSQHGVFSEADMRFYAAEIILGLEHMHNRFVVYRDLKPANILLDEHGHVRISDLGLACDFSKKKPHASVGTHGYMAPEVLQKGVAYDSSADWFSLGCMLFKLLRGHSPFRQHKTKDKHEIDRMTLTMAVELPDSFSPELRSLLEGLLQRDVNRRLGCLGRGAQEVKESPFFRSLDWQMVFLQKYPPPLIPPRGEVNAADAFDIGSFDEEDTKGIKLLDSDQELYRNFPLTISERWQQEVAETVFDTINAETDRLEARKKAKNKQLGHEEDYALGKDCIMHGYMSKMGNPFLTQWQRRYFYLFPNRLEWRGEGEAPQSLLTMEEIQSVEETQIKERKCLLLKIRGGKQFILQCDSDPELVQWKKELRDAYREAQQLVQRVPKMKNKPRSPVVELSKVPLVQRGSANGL
# Rce1 inh = inhibitors of yeast Ras-converting enzyme | yeast membranes, quenched prenylated peptide cleavage fluorescence | calls only | 290,000 tested, 0.27% active | AID 2563;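 active means fall in fluorescence gain of 50% or more versus controls, with final raw signal at or below 3038400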;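 further: plate controls were neutral control wells for no effect and wells lacking membranes for full effect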
# * = called active by the depositor; i = inactive; ? = inconclusive; · = no result shown; + = active, no number. Hits are enriched below; roughly 2.6% of the tested compounds scored in any of these assays.
SMILES,T cell modulator,SKN-1 inh,Myeloid diff 2,Rin1 Abl inh,GRK2 inh,Rce1 inh
CCOc1ccc(CCNC(=O)CN2C(=O)NC(CCSC)C2=O)cc1OCC (centres undefined),503.5,7.1,+,0.9,0.0,i
CCCN1C(=O)/C(=C/c2c(NCCCOCC)nc3c(C)cccn3c2=O)SC1=S,·,8.8,+,1.0,·,·
CCC(Sc1nc2ccsc2c(=O)n1Cc1ccc(C(=O)O)cc1)C(=O)Nc1ccc(Cl)cc1 (centres undefined),·,10.0,i,-2.6,·,·
Oc1ccc(N=C/C=C/c2ccc(Br)cc2)cc1-c1nc2ccccc2s1,351.4,·,·,·,41.0*,i
O=S(=O)(c1ccc(Cl)cc1)N1CCC(O)(c2cccnc2)CC1,0.0*,-7.5,i,2.5,0.0,i
COc1cccc(/C=C2\SC(=S)N(CCCC(=O)N3CCCC3)C2=O)c1,494.5,-18.4,?,-0.7,55.0*,i
CCN(CC)CCN(C(=O)c1cc2ccccc2cc1OC)c1nc2ccc(F)cc2s1,358.8,-9.5,?,1.5,0.0,+
NS(=O)(=O)c1cccc(Nc2nc3ccccc3nc2NS(=O)(=O)c2ccc(Cl)cc2)c1,491.4,11.0,i,-3.9,1.0,·
CC(C)Cn1c(N)c(C(=O)CSc2nnnn2C)c(=O)n(C)c1=O,375.1,43.4*,i,-1.9,2.0,i
O=C(C[C@H]1C[C@H](C(=O)N2CCOCC2)[C@@]2(CCC3CCCC3)c3[nH]c4cc(-c5ccco5)ccc4c3CCN2C1=O)NCc1ccco1,·,35.6*,i,-4.2,0.0,·
Cc1ccccc1C(=O)Nc1ccc(O)cc1C(=O)O,250.7,-9.2,i,-0.3,2.0,i
CC1Cc2nc(SCC(=O)c3ccccc3)n(Cc3ccccc3)c(=O)c2S1 (centres undefined),332.0,9.6,+,-2.2,2.0,i
O=C(Cc1ccc2ccccc2c1)NC(Cc1ccccc1)C(=O)O (centres undefined),·,0.6,i,-2.7,2.0,·
COc1ccc([C@H]2CN(c3ccccc3)C(=O)[C@@H]2CC(=O)Nc2ccccc2)cc1,·,21.7,i,-0.9,·,·
Cc1ccc(NCC(O)C(O)C(O)CO)c(N=Nc2ccccc2)c1C (centres undefined),370.4,-7.8,i,-5.5,1.0,i
COc1ccc(-c2[nH]ncc2CN2CCN(C(=O)c3cccs3)CC2)c(F)c1,350.8,2.1,+,-0.1,0.0,i
Clc1ccc(N/N=C/c2cccnc2)cc1,288.3,8.0,i,-4.1,0.0,i
CC(=O)c1ccc(N2CCN(C(=O)CCS(=O)(=O)c3ccc4c(c3)CCN4C(C)=O)CC2)cc1,284.6,-13.2,i,-3.2,4.0,i
COc1ccc(NC(=O)CC2SC(N3CCOCC3)=NC2=O)cc1OC (centres undefined),287.1,-5.0,i,-1.1,3.0,·
O=C(COc1ccccc1)Nc1cc(S(=O)(=O)N2CCOCC2)ccc1N1CCCC1,371.0,17.1,i,0.2,0.0,·
O=S(=O)(NCCN1CCOCC1)c1ccc(Oc2ccccc2Cl)cc1,317.3,12.8,+,-0.3,0.0,i
O=[N+]([O-])c1cccc(C2CC(c3ccccc3)=NN2c2ccccc2)c1 (centres undefined),267.1,0.5,i,0.1,3.0,i
O=C(NNc1c(F)c(F)cc(F)c1F)c1cc2ccccc2oc1=O,0.0*,4.4,i,-4.9,2.0,i
Fc1ccc(-c2nc3ccc(Br)cn3c2Cc2ccccc2C(F)(F)F)cc1,·,50.9*,i,-2.1,·,·
COc1cc(CNc2ccc3[nH]c(=O)[nH]c3c2)cc(Br)c1OCc1ccc(F)cc1,141.9,11.8,+,1.0,2.0,i
Cc1cccc(C(=O)N2CCC(=O)N(C(COCc3cccc(C(F)(F)F)c3)Cc3ccccc3)CC2)c1 (centres undefined),488.4,8.0,+,3.2,2.0,i
CSc1cccc(NC(=O)C2CC(=O)N(c3ccc4c(c3)OCCO4)C2)c1 (centres undefined),·,2.9,i,-0.4,·,·
COc1ccc(/C=C(/NC(=O)c2ccc(Br)cc2)C(=O)Nc2cccc(C(=O)O)c2)cc1,·,10.0,i,-0.3,·,·
CCN(C[C@H]1N[C@@](CC)(C(=O)OC)[C@H]2C(=O)N(C)C(=O)[C@@H]12)S(=O)(=O)c1ccc(OC)cc1,284.2,-18.2,i,0.0,0.0,·
COc1cccc(CC(=O)OCC(=O)NNC(=O)c2ccc([N+](=O)[O-])cc2)c1,124.6,1.1,i,-4.5,1.0,i

# High-throughput results as filed in PubChem.
